Source: ChEMBL document CHEMBL1137730, “Synthesis and antiparasitic and antifungal evaluation of 2'-arylsubstituted-1H,1'H-[2,5']bisbenzimidazolyl-5-carboxamidines” (Eur J Med Chem, 2009)
In brackets after ≈: the same amount, converted by molar mass.

Key:
[1] = test system: Candida albicans; assay: Antifungal activity against Candida albicans ATCC 10231 by macro-broth dilution method; assay type: functional
Summary of the method: (§1)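 Macro-broth (tube) dilution; compounds and reference drugs dissolved in water or 40% DMSO-water as 400 µg/mL stock, brought to 100 µg/mL in the first tube by 4-fold dilution with culture medium and fungal suspension. Result reported as MIC.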

[2] = test system: Plasmodium falciparum; assay: Antiparasitic activity against Plasmodium falciparum K1; assay type: functional, organism-based
[3] = test system: Trypanosoma brucei rhodesiense; assay: Antiparasitic activity against Trypanosoma brucei rhodesiense STIB900; assay type: functional, organism-based
[4] = test system: Leishmania donovani; assay: Antiparasitic activity against Leishmania donovani MHOM-ET/67/L82 at 0.81 ug/ml; assay type: functional
[5] = test system: Leishmania donovani; assay: Antiparasitic activity against Leishmania donovani MHOM-ET/67/L82 at 4.85 ug/ml; assay type: functional
[6] = test system: Trypanosoma cruzi; assay: Antiparasitic activity against Trypanosoma cruzi Tulahuen C4 containing lacz gene at 0.81 ug/ml; assay type: functional; settings: Tulahen C4
[7] = test system: Trypanosoma cruzi; assay: Antiparasitic activity against Trypanosoma cruzi Tulahuen C4 containing lacz gene at 4.85 ug/ml; assay type: functional; settings: Tulahen C4
[8] = test system: Pichia kudriavzevii; assay: Antifungal activity against Candida krusei ATCC 6258 by macro-broth dilution method; assay type: functional; summary of the method: as §1
[9] = test system: L6; assay: Cytotoxicity against rat L6 cells by alamar blue assay; assay type: cell-based
Summary of the method: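 Rat L-6 myoblasts in culture; viability read by Alamar Blue.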

| SMILES | MIC [1] [µg/mL] | IC50 [2] [µg/mL] | IC50 [3] [µg/mL] | inhibition at 0.81 µg/mL [4] [%] | inhibition at 4.85 µg/mL [5] [%] | inhibition at 0.81 µg/mL [6] [%] | inhibition at 4.85 µg/mL [7] [%] | MIC [8] [µg/mL] | IC50 [9] [µg/mL] |
| --- | --- | --- | --- | --- | --- | --- | --- | --- | --- |
| N=C(N)c1ccc2[nH]c(-c3ccc4nc(-c5ccccc5F)[nH]c4c3)nc2c1 | 12.5 (≈ 33.7 µM) | 0.007 (≈ 0.0189 µM) | 0.08 (≈ 0.216 µM) | ≤ 50 | ≤ 70 | ≤ 50 | ≤ 70 | 12.5 (≈ 33.7 µM) | 26.8 (≈ 72.4 µM) |
| N=C(N)c1ccc2[nH]c(-c3ccc4nc(-c5ccc(OCc6ccccc6)c(OCc6ccccc6)c5)[nH]c4c3)nc2c1 | 25 (≈ 44.3 µM) | 0.061 (≈ 0.108 µM) | 1.06 (≈ 1.88 µM) | ≤ 50 | ≤ 70 | ≤ 50 | ≤ 70 | 50 (≈ 88.6 µM) | > 90 |
| N=C(N)c1ccc2[nH]c(-c3ccc4nc(-c5ccccc5Oc5ccc(Cl)cc5)[nH]c4c3)nc2c1 | 50 (≈ 104 µM) | 0.193 (≈ 0.403 µM) | – | ≤ 50 | ≤ 70 | ≤ 50 | ≤ 70 | 50 (≈ 104 µM) | > 90 |
| N=C(N)c1ccc2[nH]c(-c3ccc4nc(-c5ccc6ccccc6c5)[nH]c4c3)nc2c1 | 6.25 (≈ 15.5 µM) | 0.016 (≈ 0.0398 µM) | 0.389 (≈ 0.967 µM) | ≤ 50 | ≤ 70 | ≤ 50 | ≤ 70 | 25 (≈ 62.1 µM) | 34.7 (≈ 86.2 µM) |
| N=C(N)c1ccc2[nH]c(-c3ccc4nc(-c5ccc(O)cc5)[nH]c4c3)nc2c1 | 0.78 (≈ 2.12 µM) | 0.013 (≈ 0.0353 µM) | 0.017 (≈ 0.0461 µM) | – | – | – | – | – | 4.2 (≈ 11.4 µM) |
| N=C(N)c1ccc2[nH]c(-c3ccc4nc(-c5ccc(F)c(F)c5)[nH]c4c3)nc2c1 | 25 (≈ 64.4 µM) | 0.015 (≈ 0.0386 µM) | 0.33 (≈ 0.85 µM) | ≤ 50 | ≤ 70 | ≤ 50 | ≤ 70 | 25 (≈ 64.4 µM) | 29.8 (≈ 76.7 µM) |
| N=C(N)c1ccc2[nH]c(-c3ccc4nc(-c5ccc(F)cc5)[nH]c4c3)nc2c1 | 25 (≈ 67.5 µM) | 0.01 (≈ 0.027 µM) | 0.04 (≈ 0.108 µM) | ≤ 50 | ≤ 70 | ≤ 50 | ≤ 70 | 12.5 (≈ 33.7 µM) | 2.48 (≈ 6.7 µM) |
| CC(C)(C)c1ccc(-c2nc3ccc(-c4nc5cc(C(=N)N)ccc5[nH]4)cc3[nH]2)cc1 | 1.56 (≈ 3.82 µM) | 0.031 (≈ 0.0759 µM) | 1.06 (≈ 2.59 µM) | ≤ 50 | ≤ 70 | ≤ 50 | ≤ 70 | 12.5 (≈ 30.6 µM) | 13 (≈ 31.8 µM) |
| CC(C)(C)c1cccc(-c2nc3ccc(-c4nc5cc(C(=N)N)ccc5[nH]4)cc3[nH]2)c1O | 3.12 (≈ 7.35 µM) | 0.211 (≈ 0.497 µM) | – | ≤ 50 | ≤ 70 | ≤ 50 | ≤ 70 | 6.25 (≈ 14.7 µM) | 13.4 (≈ 31.6 µM) |
| N=C(N)c1ccc2[nH]c(-c3ccc4nc(-c5cc(C(F)(F)F)ccc5Cl)[nH]c4c3)nc2c1 | – | 0.064 (≈ 0.141 µM) | – | ≤ 50 | ≤ 70 | ≤ 50 | ≤ 70 | – | 31.8 (≈ 69.9 µM) |
| N=C(N)c1ccc2[nH]c(-c3ccc4nc(-c5cc(C(F)(F)F)cc(C(F)(F)F)c5)[nH]c4c3)nc2c1 | 50 (≈ 102 µM) | 0.63 (≈ 1.29 µM) | – | ≤ 50 | ≤ 70 | ≤ 50 | ≤ 70 | 25 (≈ 51.2 µM) | 76.8 (≈ 157 µM) |
| N=C(N)c1ccc2[nH]c(-c3ccc4nc(-c5ccc(OCc6ccccc6)cc5)[nH]c4c3)nc2c1 | 12.5 (≈ 27.3 µM) | 0.017 (≈ 0.0371 µM) | 0.81 (≈ 1.77 µM) | ≤ 50 | ≤ 70 | ≤ 50 | ≤ 70 | 25 (≈ 54.5 µM) | 17.4 (≈ 37.9 µM) |
| COc1ccc(Oc2ccc(-c3nc4ccc(-c5nc6cc(C(=N)N)ccc6[nH]5)cc4[nH]3)cc2)cc1OC | 3.12 (≈ 6.18 µM) | 0.015 (≈ 0.0297 µM) | 0.036 (≈ 0.0714 µM) | ≤ 50 | ≤ 70 | ≤ 50 | ≤ 70 | 6.25 (≈ 12.4 µM) | 29.4 (≈ 58.3 µM) |
| COc1ccc(-c2nc3ccc(-c4nc5cc(C(=N)N)ccc5[nH]4)cc3[nH]2)cc1OC | 25 (≈ 60.6 µM) | 0.008 (≈ 0.0194 µM) | 0.06 (≈ 0.145 µM) | ≤ 50 | ≤ 70 | ≤ 50 | ≤ 70 | 25 (≈ 60.6 µM) | > 90 |
| COc1cc(-c2nc3ccc(-c4nc5cc(C(=N)N)ccc5[nH]4)cc3[nH]2)ccc1OCc1ccccc1 | 25 (≈ 51.2 µM) | 0.023 (≈ 0.0471 µM) | 0.57 (≈ 1.17 µM) | ≤ 50 | ≤ 70 | ≤ 50 | ≤ 70 | 50 (≈ 102 µM) | 19.8 (≈ 40.5 µM) |
| N=C(N)c1ccc2[nH]c(-c3ccc4nc(-c5cc(F)ccc5Oc5ccc(Cl)cc5)[nH]c4c3)nc2c1 | 50 (≈ 101 µM) | 0.634 (≈ 1.28 µM) | – | ≤ 50 | ≤ 70 | ≤ 50 | ≤ 70 | 50 (≈ 101 µM) | > 90 |
| N=C(N)c1ccc2[nH]c(-c3ccc4nc(-c5ccc(Oc6ccc(Cl)cc6)cc5)[nH]c4c3)nc2c1 | 25 (≈ 52.2 µM) | 0.028 (≈ 0.0585 µM) | 0.708 (≈ 1.48 µM) | ≤ 50 | ≤ 70 | ≤ 50 | ≤ 70 | 25 (≈ 52.2 µM) | 46 (≈ 96 µM) |
| N=C(N)c1ccc2[nH]c(-c3ccc4nc(-c5cccc6ccccc56)[nH]c4c3)nc2c1 | 0.78 (≈ 1.94 µM) | 0.016 (≈ 0.0398 µM) | 0.48 (≈ 1.19 µM) | ≤ 50 | ≤ 70 | ≤ 50 | ≤ 70 | 12.5 (≈ 31.1 µM) | 8.72 (≈ 21.7 µM) |
| COc1ccc(-c2nc3ccc(-c4nc5cc(C(=N)N)ccc5[nH]4)cc3[nH]2)cc1 | > 100 | 0.015 (≈ 0.0392 µM) | 0.009 (≈ 0.0235 µM) | – | – | – | – | – | 10 (≈ 26.1 µM) |
| COc1cc(OC)cc(-c2nc3ccc(-c4nc5cc(C(=N)N)ccc5[nH]4)cc3[nH]2)c1 | 50 (≈ 121 µM) | 0.017 (≈ 0.0412 µM) | 0.59 (≈ 1.43 µM) | ≤ 50 | ≤ 70 | ≤ 50 | ≤ 70 | 50 (≈ 121 µM) | 25.5 (≈ 61.8 µM) |
| OC(Cn1cncn1)(Cn1cncn1)c1ccc(F)cc1F [FLUCONAZOLE] | 0.78 (≈ 2.55 µM) | – | – | – | – | – | – | 25 (≈ 81.6 µM) | – |
| Nc1nc(N)nc(Nc2ccc([As]3SCC(CO)S3)cc2)n1 (stereo unspecified) [MELARSOPROL] | – | – | 0.003 | – | – | – | – | – | – |
